From ChEMBL document CHEMBL1127432, “Synthesis, in vitro biological stability, and anti-HIV activity of 5-halo-6-alkoxy(or azido)-5,6-dihydro-3'-azido-3'-deoxythymidine diastereomers as potential prodrugs to 3'-azido-3'-deoxythymidine (AZT)” (J Med Chem, 1994)

Molecular target: Human immunodeficiency virus 1 (Human immunodeficiency virus 1, UniProt Q72547)
Assay: Effective concentration (in vitro anti-HIV activity ) which produces a 50% survival of HIV-1-infected CEM cells relative to uninfected untreated controls; Inactive
Format: functional, cell-based
Conditions: ccrf-cem; call rule not given here
Method in brief: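 HIV-1-infected CEM (T4 lymphocyte) cells given small amounts of virus, allowing one complete replication cycle to cause cell killing. Read-out: protection from cytolysis (cell survival) relative to uninfected untreated controls. EC50 is the drug concentration giving 50% survival of infected cells. AZT-treated positive control run concurrently under identical conditions. Run through the NCI Developmental Therapeutics Program AIDS antiviral screen.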

Question: Which EC50 does the source give for `CCCCCCCCCCCCCCCCO[C@H]1N(C2CC(N=[N+]=[N-])C(CO)O2)C(=O)NC(=O)[C@]1(C)Br` (stereo not given in full) here?
Answer: Not Active

Question: For `CCO[C@H]1N(C2CC(N=[N+]=[N-])C(CO)O2)C(=O)NC(=O)[C@@]1(C)Cl` (stereo not given in full), which EC50 is on record?
Answer: Not Active

Question: Which EC50 does the source give for `CC(C)O[C@H]1N(C2CC(N=[N+]=[N-])C(CO)O2)C(=O)NC(=O)[C@]1(C)Cl` (stereo not given in full) here?
Answer: Not Active

Question: For `CCCCCCCCCCCCCCCCO[C@H]1N(C2CC(N=[N+]=[N-])C(CO)O2)C(=O)NC(=O)[C@]1(C)Cl` (stereo not given in full), which EC50 is on record?
Answer: Not Active

Question: For `CCO[C@H]1N(C2CC(N=[N+]=[N-])C(CO)O2)C(=O)NC(=O)[C@]1(C)Cl` (stereo not given in full), which EC50 is on record?
Answer: Not Active

Question: Which EC50 does the source give for `CCCCCCCCO[C@H]1N(C2CC(N=[N+]=[N-])C(CO)O2)C(=O)NC(=O)[C@]1(C)Cl` (stereo not given in full) here?
Answer: Not Active

Question: For `CCO[C@@H]1N(C2CC(N=[N+]=[N-])C(CO)O2)C(=O)NC(=O)[C@@]1(C)Cl` (stereo not given in full), which EC50 is on record?
Answer: Not Active

Molecular target: not listed separately
Assay: Effective concentration in vitro against HIV-1-infected CEM cells relative to uninfected untreated controls
Conditions: ccrf-cem

Question: With `Cc1cn([C@H]2C[C@H](N=[N+]=[N-])[C@@H](CO)O2)c(=O)[nH]c1=O` [ZIDOVUDINE] as the compound, how does the EC50 read?
Answer: 3 nM

Test system: CCRF-CEM
Assay: Inhibitory concentration (cytotoxic activity) which results in a 50% survival of […]
Format: functional, cell-based
Conditions: Homo sapiens
Method in brief: (§1)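 Cytotoxicity run in the NCI AIDS screening program on CEM T4 lymphocytes alongside the anti-HIV test. IC50 = drug concentration giving 50% survival of uninfected untreated control cells. AZT control tested concurrently.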

Question: For `CCCCCCCCO[C@H]1N(C2CC(N=[N+]=[N-])C(CO)O2)C(=O)NC(=O)[C@]1(C)Br` (stereo not given in full), which IC50 is on record?
Answer: 12.4 µM

Question: Which IC50 does the source give for `CCO[C@H]1N(C2CC(N=[N+]=[N-])C(CO)O2)C(=O)NC(=O)[C@]1(C)Br` (stereo not given in full) here?
Answer: 18.5 µM

Question: With `CC(C)O[C@H]1N(C2CC(N=[N+]=[N-])C(CO)O2)C(=O)NC(=O)[C@]1(C)Br` (stereo not given in full) as the compound, how does the IC50 read?
Answer: > 200 µM

Question: For `CCCCCCCCCCCCCCCCO[C@H]1N(C2CC(N=[N+]=[N-])C(CO)O2)C(=O)NC(=O)[C@]1(C)Br` (stereo not given in full), which IC50 is on record?
Answer: 11 µM

Question: For `CCO[C@H]1N(C2CC(N=[N+]=[N-])C(CO)O2)C(=O)NC(=O)[C@@]1(C)Cl` (stereo not given in full), which IC50 is on record?
Answer: > 200 µM

Question: For `CC(C)O[C@H]1N(C2CC(N=[N+]=[N-])C(CO)O2)C(=O)NC(=O)[C@]1(C)Cl` (stereo not given in full), which IC50 is on record?
Answer: > 200 µM

Question: Which IC50 does the source give for `CCCCCCCCCCCCCCCCO[C@H]1N(C2CC(N=[N+]=[N-])C(CO)O2)C(=O)NC(=O)[C@]1(C)Cl` (stereo not given in full) here?
Answer: 31 µM

Question: Which IC50 does the source give for `CCO[C@@H]1N(C2CC(N=[N+]=[N-])C(CO)O2)C(=O)NC(=O)[C@@]1(C)Cl` (stereo not given in full) here?
Answer: > 200 µM

Test system: not listed separately
Assay: Regeneration of the 5,6-Olefinic bond was measured as percent of 3''-azido-3''-deoxythymidine (AZT) formed upon incubation with Glutathione for 30 min at 37 degree C
Format: functional
Conditions: not given
Method in brief: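 Compound incubated with reduced glutathione at a compound:GSH mole ratio of 1:2 (1:5 for some analogs) in phosphate buffer pH 7.4 at 37 °C, for times up to 24 h. AZT formed quantified by HPLC, UV 230 nm (dihydro compound) and 265 nm (AZT), water:methanol 7:3 eluent.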

Question: Which AZT formation does the source give for `CCO[C@H]1N(C2CC(N=[N+]=[N-])C(CO)O2)C(=O)NC(=O)[C@]1(C)Br` (stereo not given in full) here?
Answer: 100%

Test system: not listed separately
Assay: Therapeutic index of IC50 to EC50
Conditions: read-out: TI
Method in brief: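 TI = IC50/EC50, both from the NCI CEM cell screen. IC50 is the drug concentration giving 50% survival of uninfected untreated controls. EC50 is the concentration giving 50% survival of HIV-1-infected cells relative to uninfected untreated controls.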

Question: For `CCCCCCCCO[C@H]1N(C2CC(N=[N+]=[N-])C(CO)O2)C(=O)NC(=O)[C@]1(C)Br` (stereo not given in full), which selectivity ratio is on record?
Answer: 14

Question: With `CCO[C@H]1N(C2CC(N=[N+]=[N-])C(CO)O2)C(=O)NC(=O)[C@]1(C)Br` (stereo not given in full) as the compound, how does the selectivity ratio read?
Answer: 2740

Question: For `CC(C)O[C@H]1N(C2CC(N=[N+]=[N-])C(CO)O2)C(=O)NC(=O)[C@]1(C)Br` (stereo not given in full), which selectivity ratio is on record?
Answer: 35

Question: Which selectivity ratio does the source give for `Cc1cn([C@H]2C[C@H](N=[N+]=[N-])[C@@H](CO)O2)c(=O)[nH]c1=O` [ZIDOVUDINE] here?
Answer: > 10000

Test system: CCRF-CEM
Assay: Inhibitory concentration (cytotoxic activity) which results in a 50% survival of […]; ND=Not determined
Format: functional, cell-based
Conditions: Homo sapiens
Method in brief: as §1

Question: For `CCO[C@H]1N(C2CC(N=[N+]=[N-])C(CO)O2)C(=O)NC(=O)[C@]1(C)Cl` (stereo not given in full), which IC50 is on record?
Answer: > 200 µM

Question: For `CCCCCCCCO[C@H]1N(C2CC(N=[N+]=[N-])C(CO)O2)C(=O)NC(=O)[C@]1(C)Cl` (stereo not given in full), which IC50 is on record?
Answer: 37.5 µM

Molecular target: Thymidine phosphorylase (Escherichia coli K-12) (UniProt P07650)
Assay: In vitro percent of phosphorolysis after incubation with Escherichia coli thymidine phosphorylase for 10 min at 37 degree C
Format: functional
Conditions: not given
Method in brief: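 E. coli thymidine phosphorylase diluted in 10 mM Tris-HCl pH 7.3 with EDTA, plus 100 mM KH2PO4 pH 7.1 (stock), prewarmed to 37 °C. Substrate added, 10 min at 37 °C, stopped with ice-cold methanol, spun. HPLC-UV at 230 nm tracked substrate loss or appearance of base. Thymidine used as control substrate; each run at least twice.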

Thymidine phosphorylase (Escherichia coli K-12), sequence (P07650 whole entry, looked up): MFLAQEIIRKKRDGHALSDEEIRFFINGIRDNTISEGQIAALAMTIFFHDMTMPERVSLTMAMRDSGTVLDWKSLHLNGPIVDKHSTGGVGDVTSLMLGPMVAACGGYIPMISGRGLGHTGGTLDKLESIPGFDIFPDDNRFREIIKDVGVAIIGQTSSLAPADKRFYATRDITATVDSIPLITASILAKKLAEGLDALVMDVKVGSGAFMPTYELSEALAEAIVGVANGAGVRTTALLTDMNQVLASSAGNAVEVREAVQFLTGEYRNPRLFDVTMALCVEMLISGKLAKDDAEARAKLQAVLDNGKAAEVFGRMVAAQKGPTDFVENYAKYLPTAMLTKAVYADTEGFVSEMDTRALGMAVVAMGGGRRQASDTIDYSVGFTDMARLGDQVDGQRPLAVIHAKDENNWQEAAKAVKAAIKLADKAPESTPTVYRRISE

Question: With `CCO[C@H]1N(C2CC(N=[N+]=[N-])C(CO)O2)C(=O)NC(=O)[C@]1(C)Br` (stereo not given in full) as the compound, how does the Phosphorolysis read?
Answer: 0%

Question: For `Cc1cn([C@H]2C[C@H](N=[N+]=[N-])[C@@H](CO)O2)c(=O)[nH]c1=O` [ZIDOVUDINE], which Phosphorolysis is on record?
Answer: 0%
